According to ChEMBL document CHEMBL1157676, “Carboxymethylated-kappa-casein: a convenient tool for the identification of polyphenolic inhibitors of amyloid fibril formation” (Bioorg Med Chem, 2010):
Calls of active or inactive are those of the source. The rule behind the calls is not given here.

What was measured:
[1] = Inhibition of reduced carboxymethylated kappa-casein fibril formation assessed as formation of shorter and stunted fibrils by transmission electron microscopy
[2] = Inhibition of reduced carboxymethylated kappa-casein fibril formation at 50 ug/mL measured every 5 mins after 1000 mins by thioflavin T staining-based binding assay
Procedure, shortened: (§1)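 RCM-κ-CN (0.5 mg/mL final) in 50 mM sodium phosphate pH 7.2 with 10 µM ThT and test compound (final DMSO ≤1%), incubated at 37 °C unshaken in sealed plates. Fluorescence (ex 440/em 490 nm) was read every 5 min for 1000 min. %FFi = 100×(ΔFc−ΔFs)/ΔFc versus a 1% DMSO control. Duplicates.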

[3] = Inhibition of reduced carboxymethylated kappa-casein fibril formation measured every 5 mins after 1000 mins by thioflavin T staining-based binding assay
Procedure, shortened: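 RCM-κ-CN fibrillation (0.5 mg/mL) at 37 °C, pH 7.2 phosphate (50 mM), 10 µM ThT, no shaking. ThT fluorescence 440/490 nm was read every 5 min over 1000 min. Duplicate samples. The positive control IC50 is the mean of four batches.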

[4] = Inhibition of reduced carboxymethylated kappa-casein fibril formation at 5 ug/mL measured every 5 mins after 1000 mins by thioflavin T staining-based binding assay
Procedure, shortened: as §1

[5] = Inhibition of reduced carboxymethylated kappa-casein fibril formation at 12.5 ug/mL measured every 5 mins after 1000 mins by thioflavin T staining-based binding assay
Procedure, shortened: as §1

[6] = Inhibition of reduced carboxymethylated kappa-casein fibril formation at 100 ug/mL measured every 5 mins after 1000 mins by thioflavin T staining-based binding assay
Procedure, shortened: as §1

[7] = Inhibition of beta amyloid (1 to 42) fibril formation at 50 ug/mL by thioflavin T staining-based binding assay
[8] = Inhibition of beta amyloid (1 to 40) fibril formation by thioflavin T staining-based binding assay
[9] = Inhibition of beta amyloid (1 to 42) fibril formation by thioflavin T staining-based binding assay
[10] = Inhibition of beta amyloid (1 to 40) fibril formation
[11] = Selectivity ratio of IC50 for reduced carboxymethylated kappa-casein fibril formation to IC50 for beta amyloid (1 to 40) fibril formation
[12] = Selectivity ratio of IC50 for reduced carboxymethylated kappa-casein fibril formation to IC50 for beta amyloid (1 to 42) fibril formation
[13] = Inhibition of beta amyloid (1 to 42) fibril formation
[14] = Inhibition of reduced carboxymethylated kappa-casein fibril formation at 17 ug/mL measured every 5 mins after 1000 mins by thioflavin T staining-based binding assay
Procedure, shortened: as §1

[15] = Inhibition of beta amyloid (1 to 40) fibril formation after 24 hrs by fluorimetry

Structure (SMILES) | inhibition [1] | inhibition [2] | IC50 [3] | IC50 [8] | IC50 [9] | further results
CC(=O)Oc1cc(OC(C)=O)c2c(=O)c(OC(C)=O)c(-c3ccc(OC(C)=O)c(OC(C)=O)c3)oc2c1 | Active | 90% | 6800 nM | – | – | –
CO/C(=C\c1ccc(OC)c(OC)c1)C(=O)c1c(O)cc(OC)cc1OC | – | 35% | – | – | – | –
COc1ccc(-c2coc3cc(O)cc(O)c3c2=O)cc1 | – | – | – | – | – | inhibition [4]: 0%
COc1ccc2c(=O)c(O)c(-c3cc(OC)c(OC)cc3CO)oc2c1 | – | – | – | – | – | inhibition [5]: 0%
O=c1c(O)c(-c2ccc(O)cc2)oc2cc(O)ccc12 | – | – | – | – | – | inhibition [4]: 0%
Oc1ccc([C@H]2Oc3cc(O)cc(O)c3C[C@H]2O)cc1 | – | – | – | – | – | inhibition [6]: 17%
O=C1c2c(O)cc(O)cc2O[C@H](c2ccc(O)c(O)c2)[C@H]1O [(+)-TAXIFOLIN] | – | 84% | 40100 nM | – | – | inhibition [7]: 57%
Oc1cc(O)c2c(c1)O[C@H](c1ccc(O)c(O)c1)[C@H](O)C2 [(-)-EPICATECHIN] | – | 7% | – | 2800 nM | 5600 nM | –
COc1ccc(-c2coc3cc(O)ccc3c2=O)cc1O [CALYCOSIN] | – | – | – | – | – | inhibition [4]: 1%; IC50 [10]: Not Active
Oc1cc(O)c2c(c1)O[C@H](c1ccc(O)c(O)c1)[C@@H](O)C2 [CIANIDANOL] | – | 0% | – | 2900 nM | 5300 nM | –
O=c1c(-c2ccc(O)cc2)coc2cc(O)ccc12 [DAIDZEIN] | – | 25% | – | – | – | IC50 [10]: Active
O=C(O[C@@H]1Cc2c(O)cc(O)cc2O[C@@H]1c1cc(O)c(O)c(O)c1)c1cc(O)c(O)c(O)c1 [EPIGALOCATECHIN GALLATE] | – | 100% | 3700 nM | – | – | inhibition [7]: 100%; Ratio IC50 [11]: 20; Ratio IC50 [12]: 10; IC50 ([10]; read-out: IC50): 180 nM
O=c1c(O)c(-c2ccccc2)oc2cc(O)cc(O)c12 [GALANGIN] | Active | 68% | 61000 nM | – | – | IC50 [10]: Not Active
O=c1c(-c2ccc(O)cc2)coc2cc(O)cc(O)c12 [GENISTEIN] | – | 95% | 190000 nM | – | – | inhibition [7]: 43%; IC50 [10]: Active
O=c1c(O)c(-c2ccc(O)cc2)oc2cc(O)cc(O)c12 [KAEMPFEROL] | Active | 86% | 33000 nM | 1700 nM | 3200 nM | Ratio IC50 [11]: 20; Ratio IC50 [12]: 10
O=c1c(O)c(-c2ccc(O)cc2O)oc2cc(O)cc(O)c12 [MORIN] | – | 99% | 49500 nM | 240 nM | 670 nM | inhibition [7]: 94%; Ratio IC50 [11]: 206; Ratio IC50 [12]: 74
O=c1c(O)c(-c2cc(O)c(O)c(O)c2)oc2cc(O)cc(O)c12 [MYRICETIN] | Active | – | – | 290 nM | 400 nM | IC50 [13]: 340 nM; inhibition [14]: 92%; IC50 ([10]; read-out: IC50): 200 nM; IC50 [15]: 900 nM
O=c1c(O)c(-c2ccc(O)c(O)c2)oc2cc(O)cc(O)c12 [QUERCETIN] | Active | 84% | 13600 nM | 240 nM | 720 nM | inhibition [7]: 95%; Ratio IC50 [11]: 20; Ratio IC50 [12]: 10
O=c1c(O)c(-c2cc(O)c(O)c(O)c2)oc2cc(O)ccc12 [ROBINETIN] | Active | – | 13900 nM | – | – | inhibition [4]: 89%
